Test results: ChEMBL document CHEMBL1255444, “In vitro antibacterial activities of JNJ-Q2, a new broad-spectrum fluoroquinolone” (Antimicrob Agents Chemother, 2010)
In brackets after ≈: the same amount, converted by molar mass. Activity calls are given as the source filed them. The rule behind the calls is not given here.

Tests used:
[1] = tested on: Streptococcus pneumoniae; experiment: Antibacterial activity against Streptococcus pneumoniae isolate OC6585 assessed as log reduction in bacterial growth at 2 times MIC measured at 6 hrs by time-kill assay; format: functional
In short: (§1)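 Drug was diluted from 50× stocks made in water or acidified water. Samples were taken at 6 and 24 h and serially diluted onto TSA-5% sheep blood plates. Plates were incubated 20–24 h at 37°C in 5% CO2 before counting CFU. Log10 titer change is given relative to the starting inoculum.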

[2] = tested on: Streptococcus pneumoniae; experiment: Antibacterial activity against Streptococcus pneumoniae ATCC 49619 by broth microdilution method; format: functional
In short: (§2)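 MICs by CLSI M07-A7 broth microdilution in cation-adjusted Mueller-Hinton medium. For S. pneumoniae the medium was supplemented with 5% lysed horse blood. CLSI quality control strains were run alongside as appropriate.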

[3] = tested on: Staphylococcus aureus; experiment: Antibacterial activity against methicillin-resistant Staphylococcus aureus isolate OC11696 by broth microdilution method; format: functional
In short: (§3)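 CLSI M07-A7 broth microdilution MIC. Medium was cation-adjusted Mueller-Hinton broth. For S. pneumoniae it was Mueller-Hinton supplemented with 5% lysed horse blood. CLSI quality-control strains were included as appropriate.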

[4] = tested on: Streptococcus pneumoniae; experiment: Antibacterial activity against Streptococcus pneumoniae isolate OC6608 assessed as log reduction in bacterial growth at 2 times MIC measured at 6 hrs by time-kill assay; format: functional; in short: as §1
[5] = tested on: Providencia stuartii; experiment: Ratio of Levofloxacin MIC90 to compound MIC90 for Providencia stuartii; format: functional
[6] = tested on: Streptococcus pneumoniae; experiment: Antibacterial activity against Streptococcus pneumoniae isolate OC7376 assessed as log reduction in bacterial growth at 4 times MIC measured at 6 hrs by time-kill assay; format: functional; in short: as §1
[7] = tested on: Staphylococcus aureus; experiment: Antibacterial activity against methicillin-resistant Staphylococcus aureus isolate OC8530 harboring gyrA S84L and parC I143V mutant gene assessed as log reduction in bacterial growth at 4 times MIC measured at 24 hrs by time-kill assay; format: functional
In short: (§4)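 Time-kill in cation-adjusted Mueller-Hinton broth. […] Samples were taken up to 24 h, serially diluted onto TSA and counted after 20–24 h at 37°C. Result is log10 decrease at 24 h from the starting inoculum; detection limit 100 CFU.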

[8] = tested on: Staphylococcus aureus; experiment: Antibacterial activity against methicillin-resistant Staphylococcus aureus isolate OC11521 harboring gyrA S84L/S85P, parC E84G mutant gene assessed as log reduction in bacterial growth at 2 times MIC measured at 24 hrs by time-kill assay; format: functional
In short: (§5)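 Overnight MRSA cultures were diluted into fresh cation-adjusted Mueller-Hinton broth to about 5 × 10^6 CFU/ml. […] Samples were plated serially diluted on trypticase soy agar, and CFU were counted after 20-24 h at 37°C. Value is the log10 decrease at 24 h from the starting inoculum; detection limit 100 CFU.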

[9] = tested on: Streptococcus pneumoniae; experiment: Antibacterial activity against Streptococcus pneumoniae isolate OC6585 assessed as log reduction in bacterial growth at 4 times MIC measured at 24 hrs by time-kill assay; format: functional; in short: as §1
[10] = tested on: Streptococcus pneumoniae; experiment: Antibacterial activity against Streptococcus pneumoniae isolate OC6610 assessed as log reduction in bacterial growth at 4 times MIC measured at 6 hrs by time-kill assay; format: functional; in short: as §1
[11] = tested on: Staphylococcus aureus; experiment: Antibacterial activity against methicillin-resistant Staphylococcus aureus isolate OC11150 harboring gyrA S84L and parC S80Y mutant gene by agar dilution method; format: functional
In short: (§6)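 MICs for the resistance-selection studies were determined by CLSI agar dilution on Mueller-Hinton medium. For S. pneumoniae the medium was supplemented with 5% lysed horse blood. For MRSA fluctuation-assay strains an arithmetic agar dilution scheme was used for a more precise MIC.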

[12] = tested on: Streptococcus pneumoniae; experiment: Antibacterial activity against Streptococcus pneumoniae isolate OC6608 by broth microdilution method; format: functional; in short: as §3
[13] = tested on: Streptococcus pneumoniae; experiment: Antibacterial activity against Streptococcus pneumoniae isolate OC5462 by broth microdilution method; format: functional; in short: as §3
[14] = tested on: Staphylococcus aureus; experiment: Antibacterial activity against methicillin-resistant Staphylococcus aureus isolate OC8530 harboring gyrA S84L and parC I143V mutant gene assessed as log reduction in bacterial growth at 2 times MIC measured at 24 hrs by time-kill assay; format: functional; in short: as §4
[15] = tested on: Streptococcus pneumoniae; experiment: Antibacterial activity against Streptococcus pneumoniae isolate OC7376 by broth microdilution method; format: functional; in short: as §3
[16] = tested on: Proteus mirabilis; experiment: Antibacterial activity against Proteus mirabilis by broth microdilution method; format: functional; in short: as §2
[17] = tested on: Serratia marcescens; experiment: Antibacterial activity against Serratia marcescens by broth microdilution method; format: functional; in short: as §2
[18] = tested on: Staphylococcus aureus; experiment: Antibacterial activity against methicillin-, ciprofloxacin-resistant Staphylococcus aureus by broth microdilution method; format: functional; in short: as §3
[19] = Distribution coefficient, log D of the compound; format: physicochemical; settings: octanol/water
[20] = tested on: Streptococcus pneumoniae; experiment: Antibacterial activity against Streptococcus pneumoniae isolate OC5462 assessed as log reduction in bacterial growth at 4 times MIC measured at 24 hrs by time-kill assay; format: functional; in short: as §1
[21] = tested on: Streptococcus pneumoniae; experiment: Antibacterial activity against Streptococcus pneumoniae isolate OC6585 assessed as log reduction in bacterial growth at 4 times MIC measured at 6 hrs by time-kill assay; format: functional; in short: as §1
[22] = tested on: Streptococcus pneumoniae; experiment: Antibacterial activity against penicillin-resistant Streptococcus pneumoniae by broth microdilution method; format: functional, organism-based
In short: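 CLSI M07-A7 broth microdilution MIC in cation-adjusted Mueller-Hinton medium. For S. pneumoniae the medium was supplemented with 5% lysed horse blood. CLSI quality-control strains were included as appropriate.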

[23] = tested on: Staphylococcus aureus; experiment: Antibacterial activity against methicillin-resistant Staphylococcus aureus isolate OC2838 assessed as log reduction in bacterial growth at 4 times MIC measured at 24 hrs by time-kill assay; format: functional; in short: as §5
[24] = tested on: Streptococcus pneumoniae; experiment: Antibacterial activity against Streptococcus pneumoniae isolate OC5462 assessed as log reduction in bacterial growth at 2 times MIC measured at 24 hrs by time-kill assay; format: functional; in short: as §1
[25] = tested on: Streptococcus pneumoniae; experiment: Antibacterial activity against Streptococcus pneumoniae OC6755 harboring gyrA S81F and parC S79Y mutant gene by agar dilution method; format: functional; in short: as §6
[26] = tested on: Streptococcus pneumoniae; experiment: Antibacterial activity against Streptococcus pneumoniae isolate OC7348 assessed as log reduction in bacterial growth at 4 times MIC measured at 24 hrs by time-kill assay; format: functional; in short: as §1
[27] = tested on: Streptococcus pneumoniae; experiment: Antibacterial activity against Streptococcus pneumoniae isolate OC6585 assessed as log reduction in bacterial growth at 2 times MIC measured at 24 hrs by time-kill assay; format: functional; in short: as §1
[28] = tested on: Streptococcus pneumoniae; experiment: Antibacterial activity against Streptococcus pneumoniae isolate OC6790 assessed as log reduction in bacterial growth at 4 times MIC measured at 24 hrs by time-kill assay; format: functional; in short: as §1
[29] = tested on: Staphylococcus aureus; experiment: Antibacterial activity against methicillin-resistant Staphylococcus aureus isolate OC12501 assessed as log reduction in bacterial growth at 4 times MIC measured at 24 hrs by time-kill assay; format: functional; in short: as §5
[30] = tested on: Streptococcus pneumoniae; experiment: Antibacterial activity against Streptococcus pneumoniae isolate OC7348 assessed as log reduction in bacterial growth at 4 times MIC measured at 6 hrs by time-kill assay; format: functional; in short: as §1
[31] = tested on: Streptococcus pneumoniae; experiment: Ratio of Ciprofloxacin MIC90 to compound MIC90 for ciprofloxacin-resistant Streptococcus pneumoniae; format: functional
[32] = Aqueous solubility of the compound; format: physicochemical
[33] = tested on: Providencia stuartii; experiment: Antibacterial activity against Providencia stuartii by broth microdilution method; format: functional; in short: as §2
[34] = tested on: Staphylococcus aureus; experiment: Antibacterial activity against methicillin-resistant Staphylococcus aureus isolate OC11521 harboring gyrA S84L/S85P, parC E84G mutant gene by broth microdilution method; format: functional; in short: as §3
[35] = tested on: Streptococcus pneumoniae; experiment: Antibacterial activity against Streptococcus pneumoniae isolate OC5462 assessed as log reduction in bacterial growth at 4 times MIC measured at 6 hrs by time-kill assay; format: functional; in short: as §1

Compound: COc1c(N2CCC/C(=C(\F)CN)C2)c(F)cc2c(=O)c(C(=O)O)cn(C3CC3)c12 [ACORAFLOXACIN]
- deltalog10CFU/ml [1]: 3.9
- MIC50 [2]: 0.015 µg/mL (≈ 0.0358 µM)
- MIC90 [2]: 0.12 µg/mL (≈ 0.286 µM)
- MIC [3]: 0.06 µg/mL (≈ 0.143 µM)
- deltalog10CFU/ml [4]: 3.8
- Ratio [5]: 16
- deltalog10CFU/ml [6]: 5.3
- deltalog10CFU/ml [7]: 6.3
- deltalog10CFU/ml [8]: 2.3
- deltalog10CFU/ml [9]: 6.6
- deltalog10CFU/ml [10]: 3.5
- MIC [11]: 0.12 µg/mL (≈ 0.286 µM)
- MIC [12]: 0.06 µg/mL (≈ 0.143 µM)
- MIC [13]: 0.06 µg/mL (≈ 0.143 µM)
- deltalog10CFU/ml [14]: 6.3
- MIC [15]: 0.12 µg/mL (≈ 0.286 µM)
- MIC50 [16]: 0.25 µg/mL (≈ 0.596 µM)
- MIC90 [16]: 0.5 µg/mL (≈ 1.19 µM)
- MIC50 [17]: 0.5 µg/mL (≈ 1.19 µM)
- MIC90 [17]: 1 µg/mL (≈ 2.38 µM)
- MIC50 [18]: 0.25 µg/mL (≈ 0.596 µM)
- MIC90 [18]: 0.25 µg/mL (≈ 0.596 µM)
- logD [19]: 0.37
- deltalog10CFU/ml [20]: 6.8
- deltalog10CFU/ml [21]: 4.3
- Activity [22]: Active
- deltalog10CFU/ml [23]: 4.5
- deltalog10CFU/ml [24]: 3.3
- MIC [25]: 0.12 µg/mL (≈ 0.286 µM)
- deltalog10CFU/ml [26]: 6.5
- deltalog10CFU/ml [27]: 6.6
- deltalog10CFU/ml [28]: 6.8
- deltalog10CFU/ml [29]: 6.2
- deltalog10CFU/ml [30]: 3.6
- Ratio [31]: 9
- solubility [32]: 4520 µg/mL (≈ 10800 µM)
- MIC50 [33]: 2 µg/mL (≈ 4.77 µM)
- MIC90 [33]: 4 µg/mL (≈ 9.54 µM)
- MIC [34]: 1 µg/mL (≈ 2.38 µM)
- deltalog10CFU/ml [35]: 3.4
